Data set [1] is described as follows: Cytotoxicity against BALB/c mouse splenic lymphocytes co-cultured with C57BL/6 mouse splenic lymphocytes assessed as reduction of cell viability after 72 hrs. Format: cell-based, Splenic lymphocyte. To be noted: BALB/c and C57BL/6, mouse.
The next data set deals with Splenic lymphocyte. Briefly: Immunosuppressive activity in BALB/c mouse splenic lymphocytes co-cultured with C57BL/6 mouse splenic lymphocytes assessed as inhibition of cell proliferation after 72 hrs by mixed lymphocyte reaction assay. Format: functional, cell-based. In outline: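 Stimulator BALB/c splenic lymphocytes (1 × 10⁷ cells/mL) were γ-irradiated with ⁶⁰Co for 7 min. They were co-cultured with fresh C57BL/6 splenic responder lymphocytes and compound at 25, 50 or 100 μM in RPMI 1640 with FCS for 72 h at 37 °C under 5% CO₂. Cells were then pulsed with [³H]thymidine for another 24 h to read proliferation.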

Data set [2] can be described thus: Inhibition of rabbit erythrocyte SAHase by DTNB-coupled assay. Details: species or system Oryctolagus cuniculus. The essentials:
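SAHase hydrolytic activity was measured by DTNB-coupled assay. Enzyme and compound were preincubated in phosphate buffer, pH 8.0, for 10 min before the reaction was started.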

Drawing on ChEMBL document CHEMBL1142455, “Synthesis and biological evaluation of immunosuppressive agent DZ2002 and its stereoisomers” (Bioorg Med Chem, 2008), this text covers CC50, Activity and IC50 for 4 compounds.

The structures appear in SMILES notation. Active and inactive are the calls of the source. The rule behind the calls is not given here. Bounds are passed on as bounds.

Take `COC(=O)[C@@H](O)CCn1cnc2c(N)ncnc21`: the CC50 (as a rule, the concentration that lowers cell viability or growth by half) at 72 h in data set [1] was over 1000 µM. For the same compound, in the data set on Splenic lymphocyte, the result was Active. For the same compound, the IC50 (commonly the concentration that inhibits the measured activity by half) in data set [2] came to 21.2 µM.
Take `COC(=O)[C@H](O)CCn1cnc2c(N)ncnc21`: in data set [1], the CC50 at 72 h was over 1000 µM. Moreover, the outcome in the data set on Splenic lymphocyte was Active. For the same compound, half-maximal inhibition in data set [2] (IC50) was put at 61.3 µM.
Consider `COC(=O)C(O)CCn1cnc2c(N)ncnc21` (racemic), for which the CC50 at 72 h in data set [1] was over 1000 µM. Also, the outcome with Splenic lymphocyte was Active. In data set [2], the IC50 is 24.4 µM.
Taken in the same sequence, the figures for `COC(=O)C(=O)CCn1cnc2c(N)ncnc21` were over 1000 µM, “Active” and 194 µM.
